Test results from ChEMBL document CHEMBL2177049, “Novel cytidine-based orotidine-5'-monophosphate decarboxylase inhibitors with an unusual twist” (J Med Chem, 2012).
Values after ≈ are worked out from the molar mass of the structure shown.

Key:
[1] = biological target: T1, Orotidine phosphate decarboxylase (Plasmodium falciparum, UniProt Q8T6J6); test: Inhibition of Plasmodium falciparum ODCase by isothermal titration calorimetry
T1 sequence (Q8T6J6 whole entry): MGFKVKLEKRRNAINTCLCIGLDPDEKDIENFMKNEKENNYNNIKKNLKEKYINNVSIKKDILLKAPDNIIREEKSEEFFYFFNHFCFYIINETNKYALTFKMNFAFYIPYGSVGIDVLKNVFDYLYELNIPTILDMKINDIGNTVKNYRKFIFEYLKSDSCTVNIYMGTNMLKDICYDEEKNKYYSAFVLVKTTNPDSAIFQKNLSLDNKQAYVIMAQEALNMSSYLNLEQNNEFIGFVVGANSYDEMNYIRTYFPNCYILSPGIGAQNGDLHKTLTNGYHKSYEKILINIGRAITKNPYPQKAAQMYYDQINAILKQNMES
Procedure, shortened: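 Recombinant P. falciparum enzyme, preincubated overnight at room temperature in 50 mM Tris, 40 mM NaCl, 20 mM DTT. ITC at 37 °C in 50 mM Tris, 20 mM DTT, pH 7.5, with 60 nM enzyme and 12 μM substrate. Substrate injection into enzyme–inhibitor mix started the reaction. Triplicate runs; competitive Ki derived from rate versus [S] and double-reciprocal plots.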

[2] = biological target: T2, Uridine 5'-monophosphate synthase (Homo sapiens, UniProt P11172); test: Inhibition of human ODCase by isothermal titration calorimetry
T2 sequence (P11172 whole entry): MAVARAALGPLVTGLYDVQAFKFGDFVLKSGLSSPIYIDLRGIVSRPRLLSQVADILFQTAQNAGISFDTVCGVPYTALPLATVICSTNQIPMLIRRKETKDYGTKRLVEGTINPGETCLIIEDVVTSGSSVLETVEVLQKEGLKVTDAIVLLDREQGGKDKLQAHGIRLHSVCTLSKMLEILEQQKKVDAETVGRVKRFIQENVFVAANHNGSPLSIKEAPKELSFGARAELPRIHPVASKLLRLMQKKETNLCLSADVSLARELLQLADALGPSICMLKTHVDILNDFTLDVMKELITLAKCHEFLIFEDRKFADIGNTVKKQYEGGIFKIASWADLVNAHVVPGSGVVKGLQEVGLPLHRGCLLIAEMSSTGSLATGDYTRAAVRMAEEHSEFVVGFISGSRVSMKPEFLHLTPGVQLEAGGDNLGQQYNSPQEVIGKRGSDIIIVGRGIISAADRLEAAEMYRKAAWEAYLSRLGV
Procedure, shortened: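 Recombinant human enzyme, preincubated overnight at room temperature in 50 mM Tris, 40 mM NaCl, 20 mM DTT. Substrate injection into enzyme–inhibitor mix started the reaction. Triplicates; competitive Ki from rate versus [S] and double-reciprocal analysis.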

[3] = biological target: Orotidine 5'-phosphate decarboxylase (Methanobacterium thermoautotrophicum, UniProt O26232); test: Inhibition of Methanobacterium thermoautotrophicum ODCase by isothermal titration calorimetry; set-up: species or system Methanothermobacter thermautotrophicus
Chain of Orotidine 5'-phosphate decarboxylase (O26232 whole entry): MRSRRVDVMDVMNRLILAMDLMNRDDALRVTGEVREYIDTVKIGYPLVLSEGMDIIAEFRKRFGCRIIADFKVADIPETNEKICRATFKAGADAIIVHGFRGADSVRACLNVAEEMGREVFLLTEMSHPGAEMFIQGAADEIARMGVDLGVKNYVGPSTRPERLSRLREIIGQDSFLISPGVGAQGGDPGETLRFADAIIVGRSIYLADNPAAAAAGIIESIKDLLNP
Procedure, shortened: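 Recombinant M. thermoautotrophicum enzyme, preincubated overnight at room temperature in 50 mM Tris, 40 mM NaCl, 20 mM DTT. Activity read by ITC at 55 °C in 50 mM Tris, 20 mM DTT, pH 7.5, with 20 nM enzyme and 40 μM substrate; inhibitor 0–100 μM. Substrate injection into enzyme–inhibitor mix started the reaction. Triplicates; competitive Ki from rate versus [S] and double-reciprocal plots.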

Plasmodium falciparum = test: Antimalarial activity against Plasmodium falciparum incubated for 48 hrs by fluorescence-based SYBR-green assay; format: functional, organism-based
Procedure, shortened: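 P. falciparum ItG line grown in human O erythrocytes in RPMI 1640 with 10% human serum and 50 μM hypoxanthine. Compound stock was 10 mg/mL in RPMI, filter-sterilized, then serially diluted up to 500 μg/mL with constant parasite numbers. Plates were held 48 h under 3% CO2/2% O2/95% N2 and read by SYBR Green/Triton X-100 fluorescence. Quadruplicates; IC50 by nonlinear regression of dose–response.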

Structure (SMILES) | Ki [1] | Ki [2] | Ki [3] | IC50 (Plasmodium falciparum)
O=c1ccn([C@@H]2O[C@H](COP(=O)(O)O)[C@@H](O)[C@H]2O)c(=O)[nH]1 | 210 µM | 220 µM | 330 µM | 
Nc1ccn([C@@H]2O[C@H](COP(=O)(O)O)[C@@H](O)[C@H]2O)c(=O)[n+]1[O-] | 22.1 µM |  | 11.1 µM | 
O=c1nc(NO)ccn1[C@@H]1O[C@H](COP(=O)(O)O)[C@@H](O)[C@H]1O | > 1000 µM |  |  | 
Nc1ccn([C@@H]2O[C@H](CO)[C@@H](O)[C@H]2O)c(=O)[n+]1[O-] |  |  |  | 411 µg/mL (≈ 1590 µM)
Nc1ccn([C@@H]2O[C@H](COP(=O)(O)O)[C@@H](O)[C@H]2O)c(=O)n1 | > 10000 µM | 1400 µM | 1200 µM | 
O=c1nc(NO)ccn1[C@@H]1O[C@H](CO)[C@@H](O)[C@H]1O [N-HYDROXYCYTIDINE] |  |  |  | 610 µg/mL (≈ 2350 µM)
